Experimental data from ChEMBL document CHEMBL2390903, “Anti-tubercular agents. Part 7: a new class of diarylpyrrole-oxazolidinone conjugates as antimycobacterial agents” (Eur J Med Chem, 2013).
Converted amounts (≈) assume the structure as drawn.

Key:
[1] = tested on: Mycobacterium tuberculosis; assay: Antitubercular activity against Mycobacterium tuberculosis XDR-1 assessed as growth inhibition after 2 to 3 weeks by broth microdilution method; assay type: functional
In short: (§1)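 Primary screen of all compounds against H37Rv at a single concentration in triplicate by microplate dilution. Actives then went to MIC determination by broth microdilution against H37Rv, rifampicin-resistant and XDR-1 isolates. Plates incubated 2–3 weeks at 37 °C in a CO2 incubator. MIC read visually as absence of growth turbidity. Rifampicin and linezolid served as reference drugs.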

[2] = tested on: Mycobacterium tuberculosis; assay: Antitubercular activity against Mycobacterium tuberculosis H37Rv assessed as growth inhibition after 2 to 3 weeks by broth microdilution method; assay type: functional; in short: as §1
Pseudomonas aeruginosa = assay: Antibacterial activity against Pseudomonas aeruginosa MTCC 2453 assessed as growth inhibition after 24 hrs by agar dilution method; assay type: functional; details: MTCC 2453, 24 h
Bacillus subtilis [3] = assay: Antibacterial activity against Bacillus subtilis MTCC 121 assessed as growth inhibition after 24 hrs by agar dilution method; assay type: functional; details: MTCC 121, 24 h
Escherichia coli = assay: Antibacterial activity against Escherichia coli MTCC 739 assessed as growth inhibition after 24 hrs by agar dilution method; assay type: functional; details: MTCC 739, 24 h
Micrococcus luteus [4] = assay: Antibacterial activity against Micrococcus luteus MTCC 2470 assessed as growth inhibition after 24 hrs by agar dilution method; assay type: functional; details: MTCC 2470, 24 h
Staphylococcus [5] = assay: Antibacterial activity against 16-membered ring macrolide- lincosamide-streptogramin B-resistant Staphylococcus MTCC 2940 assessed as growth inhibition after 24 hrs by agar dilution method; assay type: functional; details: MTCC 2940, 24 h
Staphylococcus aureus [6] = assay: Antibacterial activity against Staphylococcus aureus MTCC 96 assessed as growth inhibition after 24 hrs by agar dilution method; assay type: functional; details: MTCC 96, 24 h
Bacillus subtilis [7] = assay: Antibacterial activity against Bacillus subtilis MTCC 121 assessed as growth inhibition at 20 ug/mL after 24 hrs; assay type: functional; details: MTCC 121, 24 h, read-out: IZ
Micrococcus luteus [8] = assay: Antibacterial activity against Micrococcus luteus MTCC 2470 assessed as growth inhibition at 20 ug/mL after 24 hrs; assay type: functional; details: MTCC 2470, 24 h, read-out: IZ
Staphylococcus [9] = assay: Antibacterial activity against 16-membered ring macrolide- lincosamide-streptogramin B-resistant Staphylococcus MTCC 2940 assessed as growth inhibition at 20 ug/mL after 24 hrs; assay type: functional; details: MTCC 2940, 24 h, read-out: IZ
Staphylococcus aureus [10] = assay: Antibacterial activity against Staphylococcus aureus MTCC 96 assessed as growth inhibition at 20 ug/mL after 24 hrs; assay type: functional; details: MTCC 96, 24 h, read-out: IZ
[11] = Cytotoxicity against mouse J744 cells assessed as growth inhibition after 24 hrs by MTT assay; assay type: cell-based; details: J744, 24 h
In short: (§2)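 Mouse J-774 macrophages exposed to test material (40) in RPMI with 10% FCS for 24 h at 37 °C under CO2. MTT then added with a further 3 h incubation. Formazan absorbance read at […]. Percent cytotoxicity calculated relative to untreated cells.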

[12] = Selectivity index, ratio of IC50 for mouse J744 cells to MIC for Mycobacterium tuberculosis H37Rv; assay type: functional
[13] = Cytotoxicity against mouse J744 cells assessed as growth inhibition at 40 ug/mL after 24 hrs by MTT assay relative to control; assay type: cell-based; details: read-out: GI; in short: as §2
Bacillus subtilis [14] = assay: Antibacterial activity against Bacillus subtilis MTCC 121 assessed as growth inhibition at 20 mg/mL after 24 hrs; assay type: functional; details: MTCC 121, 24 h, read-out: IZ
Staphylococcus [15] = assay: Antibacterial activity against 16-membered ring macrolide- lincosamide-streptogramin B-resistant Staphylococcus MTCC 2940 assessed as growth inhibition at 20 mg/mL after 24 hrs; assay type: functional; details: MTCC 2940, 24 h, read-out: IZ

Row | Structure (SMILES) | MIC [1] [µg/mL] | MIC [2] [µg/mL] | MIC (Pseudomonas aeruginosa) [µg/mL] | MIC (Bacillus subtilis [3]) [µg/mL] | MIC (Escherichia coli) [µg/mL] | MIC (Micrococcus luteus [4]) [µg/mL] | MIC (Staphylococcus [5]) [µg/mL] | MIC (Staphylococcus aureus [6]) [µg/mL] | zone of inhibition at 20 µg/mL (Bacillus subtilis [7]) [mm] | zone of inhibition at 20 µg/mL (Micrococcus luteus [8]) [mm] | zone of inhibition at 20 µg/mL (Staphylococcus [9]) [mm] | zone of inhibition at 20 µg/mL (Staphylococcus aureus [10]) [mm] | IC50 [11] [µM] | Selectivity Index [12] | inhibition at 24 h, 40 ug/mL [13] [%] | zone of inhibition at 20000 µg/mL (Bacillus subtilis [14]) [mm] | zone of inhibition at 20000 µg/mL (Staphylococcus [15]) [mm]
1 | Cc1c(CN2CCN(c3ccc(N4C[C@H](Cn5cc(-c6ccccc6)nn5)OC4=O)cc3F)CC2)cc(-c2ccc(F)cc2F)n1-c1cc(F)ccc1Br | > 16 | > 16 |  |  |  |  |  |  |  |  |  |  |  |  |  |  | 
2 | Cc1c(CN2CCN(c3ccc(N4C[C@H](Cn5cc(-c6cncn6C)nn5)OC4=O)cc3F)CC2)cc(-c2ccc(F)cc2F)n1-c1ccc(F)cc1 | 16 (≈ 22 µM) | > 6.25 | > 40 | > 30 | > 40 | > 30 | > 30 | 16 (≈ 22 µM) |  |  |  |  |  |  |  |  | 
3 | CC(=O)NC[C@H]1CN(c2ccc(N3CCN(Cc4cc(-c5ccccc5C)n(-c5ccc(F)cc5)c4C)CC3)c(F)c2)C(=O)O1 |  |  | > 40 | 3 (≈ 4.89 µM) | > 40 | 1.5 (≈ 2.44 µM) | 5 (≈ 8.15 µM) | 1.5 (≈ 2.44 µM) |  |  |  |  |  |  |  |  | 
4 | Cc1c(CN2CCN(c3ccc(N4C[C@H](Cn5cc(-c6ccccn6)nn5)OC4=O)cc3F)CC2)cc(-c2ccc(F)cc2F)n1-c1ccc(F)cc1 | 16 (≈ 22.1 µM) | 4 (≈ 5.53 µM) | > 40 | 1 (≈ 1.38 µM) | > 40 | 3 (≈ 4.15 µM) | 6 (≈ 8.3 µM) | 0.5 (≈ 0.692 µM) | 24 | 36 | 40 | 39 | > 40 | >10 | 31.9 |  | 
5 | CC(=O)NC[C@H]1CN(c2ccc(N3CCN(Cc4cc(-c5ccc(C(C)C)cc5)n(-c5ccc(F)cc5F)c4C)CC3)c(F)c2)C(=O)O1 | 16 (≈ 24.3 µM) | 4 (≈ 6.06 µM) | > 40 | 1.5 (≈ 2.27 µM) | > 40 | 3 (≈ 4.55 µM) | 6 (≈ 9.09 µM) | 2 (≈ 3.03 µM) | 12 | 18 | 15 | 16 | > 40 | >10 | 40.2 |  | 
6 | Cc1c(CN2CCN(c3ccc(N4C[C@H](Cn5cc(-c6cncn6C)nn5)OC4=O)cc3F)CC2)cc(-c2ccc(C(C)C)cc2)n1-c1ccc(F)cc1F | 4 (≈ 5.33 µM) | 4 (≈ 5.33 µM) | > 40 | > 30 | > 40 | > 30 | > 30 | 8 (≈ 10.7 µM) |  |  |  |  | > 40 | >10 | 44.7 |  | 
7 | Cc1ccccc1-c1cc(CN2CCN(c3ccc(N4C[C@H](Cn5cc(-c6cncn6C)nn5)OC4=O)cc3F)CC2)c(C)n1-c1ccc(F)cc1 | 8 (≈ 11.4 µM) | 2 (≈ 2.84 µM) | > 40 | > 30 | > 40 | > 30 | > 30 | 10 (≈ 14.2 µM) |  |  |  |  | > 40 | >10 | 49.3 |  | 
8 | Cc1c(CN2CCN(c3ccc(N4C[C@H](Cn5cc(-c6ccccc6)nn5)OC4=O)cc3F)CC2)cc(-c2cccc(Cl)c2)n1-c1ccccc1F | > 16 | > 16 | > 40 | > 40 | > 40 | 8 (≈ 11.1 µM) | 10 (≈ 13.9 µM) | > 40 |  |  |  |  |  |  |  |  | 
9 | Cc1ccc(-c2cc(CN3CCN(c4ccc(N5C[C@H](Cn6cc(-c7ccccc7)nn6)OC5=O)cc4F)CC3)c(C)n2-c2ccc(Cl)c(Cl)c2)cc1 | > 16 | > 16 | > 40 | 2.5 (≈ 3.33 µM) | > 40 | 0.5 (≈ 0.666 µM) | 9 (≈ 12 µM) | 8 (≈ 10.7 µM) | 14 | 17 | 19 | 21 |  |  |  |  | 
10 | Cc1c(CN2CCN(c3ccc(N4C[C@H](Cn5cc(-c6ccccc6)nn5)OC4=O)cc3F)CC2)cc(-c2ccc(Cl)c(F)c2)n1-c1ccc(OC(F)(F)F)cc1 | > 16 | > 16 | > 40 | > 40 | > 40 | 8 (≈ 9.95 µM) | > 40 | > 40 |  |  |  |  |  |  |  |  | 
11 | Cc1c(CN2CCN(c3ccc(N4C[C@H](Cn5cc(-c6ccccn6)nn5)OC4=O)cc3F)CC2)cc(-c2ccc(Cl)c(F)c2)n1-c1ccc(OC(F)(F)F)cc1 | > 16 | 4 (≈ 4.97 µM) | > 40 | 16 (≈ 19.9 µM) | > 40 | 8 (≈ 9.94 µM) | 9 (≈ 11.2 µM) | > 30 |  |  |  |  | > 40 | >10 | 37.7 |  | 
12 | CC(=O)NC[C@H]1CN(c2ccc(N3CCOCC3)c(F)c2)C(=O)O1 [LINEZOLID] | 4 (≈ 11.9 µM) | 1 (≈ 2.96 µM) |  | 0.5 (≈ 1.48 µM) |  | 1 (≈ 2.96 µM) | 0.5 (≈ 1.48 µM) | 1.5 (≈ 4.45 µM) |  |  |  |  |  |  |  | 20 | 18
13 | Cc1ccccc1-c1cc(CN2CCN(c3ccc(N4C[C@H](Cn5cc(-c6cncn6C)nn5)OC4=O)cc3F)CC2)c(C)n1-c1ccc(F)c(F)c1 | > 16 | > 6.25 | > 40 | > 30 | > 40 | 10 (≈ 13.9 µM) | > 30 | 10 (≈ 13.9 µM) |  |  |  |  |  |  |  |  | 
14 | Cc1c(CN2CCN(c3ccc(N4C[C@H](Cn5cc(-c6ccccn6)nn5)OC4=O)cc3F)CC2)cc(-c2ccc(F)cc2F)n1-c1cc(F)ccc1Br |  |  |  |  |  |  |  |  |  |  |  |  | > 40 | >10 | 43.9 |  | 
15 | CO[C@H]1/C=C/O[C@@]2(C)Oc3c(C)c(O)c4c(O)c(c(/C=N/N5CCN(C)CC5)c(O)c4c3C2=O)NC(=O)/C(C)=C\C=C\[C@H](C)[C@H](O)[C@@H](C)[C@@H](O)[C@@H](C)[C@H](OC(C)=O)[C@@H]1C [RIFAMPIN] | 2 (≈ 2.43 µM) | 0.2 (≈ 0.243 µM) |  |  |  |  |  |  |  |  |  |  |  |  |  |  | 
16 | Cc1ccc(-c2cc(CN3CCN(c4ccc(N5C[C@H](Cn6cc(-c7ccccn7)nn6)OC5=O)cc4F)CC3)c(C)n2-c2ccc(Cl)c(Cl)c2)cc1 | 16 (≈ 21.3 µM) | 4 (≈ 5.32 µM) | > 40 | 1 (≈ 1.33 µM) | > 40 | 2.5 (≈ 3.33 µM) | > 40 | 8 (≈ 10.6 µM) |  |  |  |  |  |  |  |  | 
17 | CC(=O)NC[C@H]1CN(c2ccc(N3CCN(Cc4cc(-c5cccc(Cl)c5)n(-c5ccccc5F)c4C)CC3)c(F)c2)C(=O)O1 | > 16 | 8 (≈ 12.6 µM) | > 40 | 1.5 (≈ 2.37 µM) | > 40 | 1.5 (≈ 2.37 µM) | 2 (≈ 3.15 µM) | 0.5 (≈ 0.788 µM) | 18 | 27 | 23 | 18 |  |  |  |  | 
18 | Cc1cccc(-c2cn(C[C@H]3CN(c4ccc(N5CCN(Cc6cc(-c7ccccc7C)n(-c7ccc(F)cc7)c6C)CC5)c(F)c4)C(=O)O3)nn2)c1 | > 16 | > 16 | > 40 | 9 (≈ 12.6 µM) | > 40 | > 40 | > 40 | > 40 |  |  |  |  |  |  |  |  | 
19 | Cc1ccccc1-c1cc(CN2CCN(c3ccc(N4C[C@H](Cn5cc(-c6ccccn6)nn5)OC4=O)cc3F)CC2)c(C)n1-c1ccc(F)c(F)c1 | 16 (≈ 22.3 µM) | 4 (≈ 5.56 µM) | > 40 | 12 (≈ 16.7 µM) | > 40 | > 30 | 5 (≈ 6.96 µM) | > 30 |  |  |  |  | > 40 | >10 | 40 |  | 
20 | CC(=O)NC[C@H]1CN(c2ccc(N3CCN(Cc4cc(-c5ccc(F)cc5F)n(-c5cc(F)ccc5Br)c4C)CC3)c(F)c2)C(=O)O1 | > 16 | 8 (≈ 11.2 µM) | > 40 | 2.5 (≈ 3.5 µM) | > 40 | 5 (≈ 7 µM) | 5 (≈ 7 µM) | 3 (≈ 4.2 µM) | 14 | 19 | 18 | 20 |  |  |  |  | 
